Test system: MS2 coat protein
Test: apparent Kd, MS2 coat protein; higher = weaker binding; RNA-MaP array; FMN 200 µM where present
Procedure, shortened: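 Two titrations, one without ligand and one with constant ligand, were run with SNAP-549-labelled MS2 coat protein from 0.7 or 1.5 nM, doubling to 3 µM. The targets were designs transcribed by stalled E. coli RNA polymerase on Illumina sequencing-chip clusters, in 100 mM Tris-HCl pH 7.5, 80 mM KCl, 4 mM MgCl2, BSA, DTT, yeast tRNA and Tween-20. The apparent Kd is the median of filtered per-cluster binding-curve fits, with green signal normalised to red-channel RNA signal and control-cluster median Fmax.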

[1] = designed as: OFF switch for flavin mononucleotide, no ligand
[2] = ligand present: flavin mononucleotide, designed as: OFF switch for flavin mononucleotide
[3] = designed as: ON switch for flavin mononucleotide, no ligand
[4] = ligand present: flavin mononucleotide, designed as: ON switch for flavin mononucleotide

Sequence	apparent Kd [1] [µM]	apparent Kd [2] [µM]	apparent Kd [3] [µM]	apparent Kd [4] [µM]
UGUCGAAGCAGAGGAUAUUACAUGAGGAUCACCCAUGUAUGAACCAAUAGCUGGAAACAGCAAUGUAAGAAGGCUGCUCCGACA	0.0118	0.138	–	–
GCUGGGUCAGGAUAUACAAGAUCGAAAGAUCAAAGAUUCGUACAUGAGGAUCACCCAUGUAGAAGGGACUGGGC	0.0234	0.0317	–	–
UUACACUUGAGGGUCUCCCUUGACAUGAGGAUCACCCAUGUGCAGGAUAUACGUGUGAUGGUAUAGUAGAAGGGCACUCUAUGU	0.023	0.0297	–	–
GCGGGAGGAGGAUAUACAAUCGUGUGACCCGGACCCUAUGGACAUGAGGAUCACCCAUGUAGAAGGUUUCCCUU	0.112	0.568	–	–
GGGUACAUCGGAGGAUAUCAUGUAAAUACAUGAGGAUCACCCAUGUCGAUGGAGACAUCGGAGAUUGAGAAGGCCAAUGUACCG	–	–	0.18	0.00876
AUAGGAUGAGGUGACGUACAUGAGGAUCACCCAUGUUUGACACAGGAUAUCCCGCGACUUGGUUUGGAGAAGGGUGGCAGACAA	0.164	0.119	–	–
UAGAGUCUUGAGGAUAUUGGUACGUACCGGUCCCAAGAAGGCGAGACAUGAGGAUCACCCAUGUGACCGUGAGC	0.0319	0.0478	–	–
GCACCUCUAUUUGAACCGAUACGAACAUGAGGAUCACCCAUGUAGGAUAUGCUAAAAGUUGUGUUGCAGAAGGACAUUUAGUGC	0.0107	0.0105	–	–
AGCUCGCGAAGAGGAUAUACAGCGGCGACCUAUCAUGAUGAGCGGGUUACAUGAGGAUCACCCAUGUAGAAGGCUUCCCGACUC	0.0179	0.0522	–	–
CUCGUGUUAGGAUAUCGUGGCUGGGCUGGGACGUCCGAUCGCGAGAAGGGACAUGAGGAUCACCCAUGUAAAAC	0.0367	0.086	–	–
GCACUUUUAUUUGAACCGAUUCGAACAUGAGGAUCACCCAUGUAGGAUAUGCUAAAAGUUGUGAUGCAGAAGGACAUUAAGUGC	0.00594	0.00699	–	–
GGGUACAUCGGAGGAUAUCAUGUAAAUACAUGAGGAUCACCCAUGUCGAUGGAGACAUCGGAGAUUGAGAAGGCCGAUGUAGCG	–	–	0.19	0.00912
GGGAGUGGAGGGAAUAACAUGAGGAUCACCCAUGUAUGGGAGAGAAGGCAGGUCGGAGGGCGGUCUGAGGAUAUUUAGACUCCU	–	–	0.00896	0.00743
GAAUUAUUGAUCCAAUUUUACAACAUGAGGAUCACCCAUGUGCAGGAUAUCGUGUGUUUUAUAUUCGAGAAGGGCAUGAACUUU	0.213	0.495	–	–
UUAAAUCAUGUAGGAUAUGCAUGGCGAAGCUACGCAGAAGGACAUGAGGAUCACCCAUGUGCUAGCUACCGGAGACGGUGGCAA	0.0577	0.195	–	–
AUUAUAUAGGAAGGAUAUAGAAUAUUAUUUUAACAUGAGGAUCACCCAUGUAACCUUAUGUGUAGCUAGAAGGUCCAUUUAUUA	0.0975	0.153	–	–
GGACGCUAAGGAUAUACAUGAGGAUCACCCAUGUAGCCCGAAAGGGCGCGUUCCUUCUGUAGAAGGUGGCUAAA	0.017	0.0254	–	–
GUAGCAUGCCAAGGAUAUUCAUAUAGUAGGCAAACAUGAGGAUCACCCAUGUAAUGAGAGCACUGGGAGAAGGUGGGAUGCUAC	–	–	0.0286	0.0214
AUCAUGUAAGGAUAUCUGACAUGUGACUUCGGUCACUGUUCAGAGAAGGUACAUGAGGAUCACCCAUGUAGAAC	0.0767	0.0786	–	–
CGCAAUGAUAGAGGAUAUGUUUUACAUGAGGAUCACCCAUGUGUACAUGGAUUAAUAUAUAAGUAACAGAAGGCUAUUCAUGCG	0.0167	0.0152	–	–
AUCAGCUCGUCAGGAUAUACAACACUGCUUCGGCAGUAUGAUAAGAUAACAUGAGGAUCACCCAUGUAGAAGGGACGAGCUGAU	0.00699	0.00917	–	–
UGUAUGGACAGAGGAUAUACAGAUAGGAUCUACUAUCAAACAAUCCUGACAUGAGGAUCACCCAUGUAGAAGGCUGUCCAUACU	0.0238	0.0914	–	–
GCCUCACAUGAGGAUCACCCAUGUCAGGAUAUCUAACGCGAGGUGCAGGCACUUCGUGAGAGAAGGGACGUCAA	0.0203	0.0344	–	–
GUGUACGCAGGAUAUACAUGAGGAUCACCCAUGUGAAUAAGAUAGAAUAAGAUAAAGUGUAGAAGGGCGAGUGU	0.0352	0.0349	–	–
AAAGUGUGAGGAUAUCCUGGGCUGGGCCGGGAGGUUCGGUUGGAGAAGGCACAUGAGGAUCACCCAUGUAACGG	0.0627	0.0534	–	–
UCACGGUAUGUAGGAUAUGCAUAGCAUUGCUAUGCAGAAGGACAUGAGGAUCACCCAUGUAUGUAUUCCAUACUAUUCCCGUGU	0.00618	0.00609	–	–
AAGCCUAAUGAGAAGGUGUGUAUAAAUUAUAUACAAGGAUAUCGGUCGAGCGUGUUGACAUGAGGAUCACCCAUGUUGAGGCUU	–	–	0.0103	0.00622
AAUAAACAUGAGGAUCACCCAUGUCAGGAUAUGCGUCUAACCUAAUACCAUAGAUACGGCAGAAGGGACUAAUA	0.0502	0.0338	–	–

Sequence	apparent Kd [1] [µM]	apparent Kd [2] [µM]	apparent Kd [3] [µM]	apparent Kd [4] [µM]
CCUCAUUGGCAGGAUAUCAGCACUAACGUGGUAUGAGAAGGGUCGACAUGAGGAUCACCCAUGUCAAUUGUCUG	0.0312	0.122	–	–
GGAUAGGUCAGAGGAUAUACGUGCUAGAGAUACUAGCAAAAUUUCCUCACAUGAGGAUCACCCAUGUAGAAGGCUGUCCUAUCG	0.0124	0.278	–	–
CUGUUAUAGGUCCAGAAUUACAACAUGAGGAUCACCCAUGUGCAGGAUAUCGGGUUGAUAGGCGACGAGAAGGGCAUAGUCACG	0.0765	0.0792	–	–
AGCCUGCUGCGAGGAUAUCAACUAAAGGGUCCGAUUUCCGAGCGGAACAUGAGGAUCACCCAUGUUGAGAAGGCGCGAGUAUAG	0.0256	0.182	–	–
CGCUAGUCAGGAUAUACGCACAUGUCACCAGACGUGAAGGGACAUGAGGAUCACCCAUGUAGAAGGGACUAGCA	0.0879	0.203	–	–
UUACUAUUACAGAAGGUUAAAUAAUAUAUAAAUGAAGGAUAUGUAACAUGAGGAUCACCCAUGUUUCACCCACAUGAGGAUCAC	0.0139	0.012	–	–
UGCUGUGUCAGAGGAUAUCUACUAAUAAUCCAUUGCAAAUAGCGAUGGACAUGAGGAUCACCCAUGUAGAAGGCUGUCACAGCA	0.11	0.12	–	–
CCUAAGCGAGGAUAUACAUGAGGAUCACCCAUGUCCGCGUUCAUGAGGUUAAGAUCUUGUAGAAGGCGCCAAAA	0.033	0.161	–	–
GGUGCCAUGUAGAAGGCAGACCUGAUUCAGAUCUGAGGAUAUACAUGAGGAUCACCCAUGUAAAGGCACCGCACGAGAGUGCAA	0.00605	0.00857	–	–
GGAAAACAUGAGGAUCACCCAUGUGAGGAUAUCGAUGUCCAAAAAGAAGUGCGGGACUCGAGAAGGCACUUGGA	0.0527	0.0375	–	–
CUAUUAUUGAUCCAUUUUUUCAACAUGAGGAUCACCCAUGUGCAGGAUAUCGUGAUUAUUAUCAACGAGAAGGGCAGAUUCACG	0.0593	0.178	–	–
CGUGCGUAUGUGAGGAUAUGCUGGUCCUUGGAUCGGCAGAAGGCACAUGAGGAUCACCCAUGUGGUGUCGUUCC	0.0428	0.274	–	–
GGAUCUUGGGUCAGGAUAUGCUGGUAUUUUUGCCAGCAGAAGGGACAUGAGGAUCACCCAUGUUCUUGGUUUUG	0.0106	0.0139	–	–
UUUGCAUUCCGAGGAUAUUCAUAUAAUGACUUCACAUGAGGAUCACCCAUGUGGCGAUAGCCUAGGGAGAAGGCGGUUUGCUUU	–	–	0.0256	0.0206
GAUUGUGAAGGAUAUACUGGAGGAGUGCGAUAGAAGCACGAACAUGAGGAUCACCCAUGUAGAAGGUCAGGAGU	0.0345	0.0215	–	–
AAUAACAGAGGAUAUACUGUUUUAUGUGUUUGUUAUUUUGAACAUGAGGAUCACCCAUGUAGAAGGCUGAGUAA	0.0278	0.0284	–	–
GCGAUUUUGUAAGGAUAUACACGAGUUUCAAGUGUAGAAGGUACUUACAUGAGGAUCACCCAUGUAUACUUGGAUAAUAGUCGU	–	–	0.0292	0.0235
UUAGCGUAGGUAAGGAUAUGCUGGUCUAAUGAUCAGCAGAAGGUACAUGAGGAUCACCCAUGUGGAUUCGUUAU	0.0185	0.037	–	–
AAAAGACAUGAGGAUCACCCAUGUAAAAACAUGAGAGGAUAUCAUCUGACUUCGGUCAGAUGAGAAGGCUCAUGUC	–	–	0.0487	0.0269
AGCCAAAUAGGAUAUGCCCGGGAUAACAUGAGGAUCACCCAUGUGACCGAUUCAUGUCCUGCAGAAGGAUUUGGGA	0.0132	0.0244	–	–
UAUGUUGUUGUGAGGAUAUACUUUGUUUGGUCGUAGUAGAAGGCACAUGAGGAUCACCCAUGUAGAUUUUUGGU	0.0194	0.0248	–	–
UCGUUUGUACUAGGAUAUACCGACGAAAGAUCAGUAGAAGGAGUAACAGACAUGAGGAUCACCCAUGUAUGGGUCCUUAAACAA	0.0358	0.217	–	–
ACCCGACAUGAGGAUCACCCAUGUAAACAAUCAUGAGGAUAUCCGGAGCAAGUGCUCCAGGGAGAAGGCAUAAAAG	–	–	0.0763	0.0422
GUAGCAUACCGAGGAUAUUCAGGGCUUAAAUAAACAUGAGGAUCACCCAUGUGGCGAAAGCCUAGGGAGAAGGCGGAAUGCUAC	–	–	0.0146	0.0134
CUCGGCGAGGGAGGAUAUCCCUAUGAGGCGGUGCAGCUCGGGAACAUGAGGAUCACCCAUGUAGCGGAGAAGGCCCAUACGCCU	0.00959	0.0345	–	–
AGCUAGUACCGAGGAUAUACAUACAUGAGGAUCACCCAUGUAUACAUGAAUUUAUGAGACUACAUGUAGAAGGCGGUACUAGCA	–	–	0.0589	0.0159
CUUCGUAUAGAGGAUAUAGGAUACUGCGGUGUCCUAGAAGGCUGUACAUGAGGAUCACCCAUGUACUUCAGAUC	0.0126	0.0179	–	–
